Measured values published in ChEMBL document CHEMBL1629418, “Spiroimidazolidinone NPC1L1 inhibitors. Part 2: structure-activity studies and in vivo efficacy” (Bioorg Med Chem Lett, 2010).

Experiments:
Mus musculus [1] = assay: Inhibition of cholesterol-absorption in mouse plasma at 100 mg/kg, po; assay type: functional
How it was run: (§1)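 Male C57BL/6 mice received compound orally as a suspension in 0.2 mL of 0.25% methocel. After 30 min, mice were given 0.2 mL oral [3H]cholesterol in IntraLipid. Mice were euthanized at 1.5 h or 5 h. Plasma [3H]cholesterol was counted from cardiac-puncture blood; liver was saponified for [3H]cholesterol. Six data points per dose were averaged; % inhibition reported.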

Mus musculus [2] = assay: Inhibition of cholesterol-absorption in mouse liver at 100 mg/kg, po; assay type: functional; how it was run: as §1
[3] = molecular target: T1, NPC1-like intracellular cholesterol transporter 1 (Homo sapiens, UniProt Q9UHC9); assay: Displacement of [35S](2S,3S,4S,5R,6S)-6-(4-((2S,3R)-3-((S)-3-(4-fluorophenyl)-3-hydroxypropyl)-1-(4-(3-(methylsulfonamido)prop-1-ynyl)phenyl)-4-oxoazetidin-2-yl)phenoxy)-3,4,5-trihydroxytetrahydro-2H-pyran-2-carboxylic acid from human NCP1L1 expressed in HEK 293; assay type: cell-based, HEK293
T1 sequence (Q9UHC9 whole entry): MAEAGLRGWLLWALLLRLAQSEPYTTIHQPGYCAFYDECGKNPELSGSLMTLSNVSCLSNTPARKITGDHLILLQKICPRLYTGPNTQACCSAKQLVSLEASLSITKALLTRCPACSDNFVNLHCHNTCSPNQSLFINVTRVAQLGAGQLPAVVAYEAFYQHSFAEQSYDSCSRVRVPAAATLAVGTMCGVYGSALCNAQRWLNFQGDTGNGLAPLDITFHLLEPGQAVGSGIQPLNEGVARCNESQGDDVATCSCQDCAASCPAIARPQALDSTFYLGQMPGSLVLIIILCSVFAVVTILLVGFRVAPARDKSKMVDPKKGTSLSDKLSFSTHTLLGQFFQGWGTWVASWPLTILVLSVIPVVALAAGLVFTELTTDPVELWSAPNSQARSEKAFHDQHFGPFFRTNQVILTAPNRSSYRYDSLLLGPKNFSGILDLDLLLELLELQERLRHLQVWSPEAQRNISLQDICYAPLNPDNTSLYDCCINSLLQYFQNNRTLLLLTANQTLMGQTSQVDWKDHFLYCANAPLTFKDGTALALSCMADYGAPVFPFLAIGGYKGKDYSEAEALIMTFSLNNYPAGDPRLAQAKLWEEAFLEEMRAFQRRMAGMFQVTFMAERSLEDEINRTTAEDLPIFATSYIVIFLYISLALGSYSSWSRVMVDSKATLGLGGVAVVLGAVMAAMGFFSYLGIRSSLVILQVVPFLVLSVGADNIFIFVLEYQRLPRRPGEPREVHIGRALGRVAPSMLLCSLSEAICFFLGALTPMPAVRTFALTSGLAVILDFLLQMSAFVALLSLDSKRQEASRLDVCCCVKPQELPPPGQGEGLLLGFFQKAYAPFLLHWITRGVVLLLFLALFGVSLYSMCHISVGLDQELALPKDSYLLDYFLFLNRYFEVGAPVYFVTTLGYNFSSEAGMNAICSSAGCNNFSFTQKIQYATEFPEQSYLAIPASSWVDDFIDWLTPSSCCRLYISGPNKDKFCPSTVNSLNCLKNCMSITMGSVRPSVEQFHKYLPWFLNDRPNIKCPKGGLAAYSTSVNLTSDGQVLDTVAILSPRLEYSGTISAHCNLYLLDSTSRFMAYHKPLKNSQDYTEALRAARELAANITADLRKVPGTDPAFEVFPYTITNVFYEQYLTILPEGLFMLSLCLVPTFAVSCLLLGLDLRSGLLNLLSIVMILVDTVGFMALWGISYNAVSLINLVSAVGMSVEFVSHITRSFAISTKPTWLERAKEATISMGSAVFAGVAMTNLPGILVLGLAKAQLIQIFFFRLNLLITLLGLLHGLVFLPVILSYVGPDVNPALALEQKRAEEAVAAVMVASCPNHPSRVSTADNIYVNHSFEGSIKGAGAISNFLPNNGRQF

[4] = molecular target: NPC1-like intracellular cholesterol transporter 1 (Mus musculus) (UniProt Q6T3U4); assay: Displacement of [35S](2S,3S,4S,5R,6S)-6-(4-((2S,3R)-3-((S)-3-(4-fluorophenyl)-3-hydroxypropyl)-1-(4-(3-(methylsulfonamido)prop-1-ynyl)phenyl)-4-oxoazetidin-2-yl)phenoxy)-3,4,5-trihydroxytetrahydro-2H-pyran-2-carboxylic acid from mouse NCP1L1 expressed in mouse brush border membrane; assay type: cell membranes
[5] = molecular target: T2, NPC1-like intracellular cholesterol transporter 1 (Homo sapiens) (UniProt Q9UHC9); assay: Binding affinity to human NPC1L1
T2 sequence (whole entry): T1 sequence (Q9UHC9 whole entry)

Mus musculus [6] = assay: Inhibition of cholesterol-absorption in mouse at 10 mg/kg, po; assay type: functional; how it was run: as §1
Mus musculus [7] = assay: Inhibition of [3H]cholesterol absorption in C57BL/6 mouse plasma at 10 mg/kg, po after 1.5 hrs; assay type: functional; conditions: C57BL/6, Plasma; how it was run: as §1
Mus musculus [8] = assay: Inhibition of [3H]cholesterol absorption in C57BL/6 mouse plasma at 30 mg/kg, po after 1.5 hrs; assay type: functional; conditions: C57BL/6, Plasma; how it was run: as §1
Mus musculus [9] = assay: Inhibition of cholesterol-absorption in mouse plasma at 30 mg/kg, po; assay type: functional; how it was run: as §1
Mus musculus [10] = assay: Inhibition of cholesterol-absorption in mouse plasma at 10 mg/kg, po; assay type: functional; how it was run: as §1
Mus musculus [11] = assay: Inhibition of [3H]cholesterol absorption in C57BL/6 mouse plasma at 100 mg/kg, po after 5 hrs; assay type: functional; conditions: C57BL/6, Plasma; how it was run: as §1
Mus musculus [12] = assay: Inhibition of [3H]cholesterol absorption in C57BL/6 mouse plasma at 100 mg/kg, po after 1.5 hrs; assay type: functional; conditions: C57BL/6, Plasma; how it was run: as §1
Mus musculus [13] = assay: Inhibition of [3H]cholesterol absorption in C57BL/6 mouse plasma at 1 mg/kg, po after 1.5 hrs; assay type: functional; conditions: C57BL/6, Plasma; how it was run: as §1
Mus musculus [14] = assay: Inhibition of [3H]cholesterol absorption in C57BL/6 mouse plasma at 1 mg/kg, po after 5 hrs; assay type: functional; conditions: C57BL/6, Plasma; how it was run: as §1

Sequence of NPC1-like intracellular cholesterol transporter 1 (Mus musculus) (Q6T3U4 21-1333 limits assumed): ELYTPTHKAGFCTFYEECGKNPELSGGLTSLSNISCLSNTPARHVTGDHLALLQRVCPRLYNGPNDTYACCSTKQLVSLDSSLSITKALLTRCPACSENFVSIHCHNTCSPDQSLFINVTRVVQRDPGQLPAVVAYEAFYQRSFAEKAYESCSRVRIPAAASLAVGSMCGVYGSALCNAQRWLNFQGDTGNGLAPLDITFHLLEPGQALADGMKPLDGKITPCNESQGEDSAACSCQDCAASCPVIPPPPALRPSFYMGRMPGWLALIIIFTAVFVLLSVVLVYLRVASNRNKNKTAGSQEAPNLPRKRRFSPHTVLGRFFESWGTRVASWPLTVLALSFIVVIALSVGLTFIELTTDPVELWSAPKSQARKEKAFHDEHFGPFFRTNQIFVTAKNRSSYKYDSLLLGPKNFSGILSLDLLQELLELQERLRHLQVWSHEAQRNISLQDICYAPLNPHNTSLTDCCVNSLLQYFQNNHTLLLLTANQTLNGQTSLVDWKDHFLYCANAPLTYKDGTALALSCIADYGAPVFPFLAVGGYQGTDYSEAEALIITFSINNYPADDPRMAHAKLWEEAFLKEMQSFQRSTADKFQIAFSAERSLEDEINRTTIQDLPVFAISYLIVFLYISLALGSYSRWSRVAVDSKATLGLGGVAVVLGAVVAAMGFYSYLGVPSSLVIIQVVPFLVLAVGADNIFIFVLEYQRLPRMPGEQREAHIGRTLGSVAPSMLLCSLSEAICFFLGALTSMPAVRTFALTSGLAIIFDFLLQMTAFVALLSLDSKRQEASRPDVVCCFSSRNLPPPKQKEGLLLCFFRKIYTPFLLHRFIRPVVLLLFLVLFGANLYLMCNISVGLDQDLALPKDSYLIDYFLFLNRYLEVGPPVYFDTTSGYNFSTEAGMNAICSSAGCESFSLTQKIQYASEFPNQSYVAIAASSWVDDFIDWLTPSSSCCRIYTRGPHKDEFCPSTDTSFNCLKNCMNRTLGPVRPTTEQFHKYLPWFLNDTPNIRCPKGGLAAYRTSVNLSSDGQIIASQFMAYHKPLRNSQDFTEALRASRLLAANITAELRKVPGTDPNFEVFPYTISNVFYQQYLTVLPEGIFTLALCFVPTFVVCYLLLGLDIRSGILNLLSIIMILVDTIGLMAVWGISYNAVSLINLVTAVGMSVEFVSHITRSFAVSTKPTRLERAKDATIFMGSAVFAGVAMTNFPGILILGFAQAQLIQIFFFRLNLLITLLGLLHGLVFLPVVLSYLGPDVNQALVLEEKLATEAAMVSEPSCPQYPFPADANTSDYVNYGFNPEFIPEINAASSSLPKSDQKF

## CC(C)(C)OC(=O)N1CCN(C(=O)CN2CN(c3ccccc3)C3(CCN(C(=O)c4ccc(C5CCCCC5)cc4)CC3)C2=O)CC1
Mus musculus [1]
  inhibition in vivo at 100 mg/kg: 4.5%
Mus musculus [2]
  inhibition in vivo at 100 mg/kg: 58%
[3]
  IC50: 3.5 µM
[4]
  IC50: 49 µM

## CC(C)(C)c1ccc(C(=O)N2CCC3(CC2)C(=O)N(CC(=O)N2CCCCC2)CN3c2ccccc2)cc1
[5]
  Activity: 2.5 µM

## O=C(CN1CN(c2ccccc2)C2(CCN(C(=O)c3ccc(C4CCCCC4)cc3)CC2)C1=O)NCCCCO
[3]
  IC50: 1.7 µM
Mus musculus [6]
  inhibition in vivo at 10 mg/kg: 52%

## CC(C)(C)OC(=O)NCCCCNC(=O)CN1CN(c2ccccc2)C2(CCN(C(=O)c3ccc(C(C)(C)C)cc3)CC2)C1=O
Mus musculus [6]
  inhibition in vivo at 10 mg/kg: 7%

## CCc1nn(CC)c(C2CCN(C(=O)CN3CN(c4ccccc4)C4(CCN(C(=O)c5ccc(C(C)(C)C)cc5)CC4)C3=O)CC2)c1C
Mus musculus [1]
  inhibition in vivo at 100 mg/kg: 62%
Mus musculus [7]
  inhibition in vivo at 10 mg/kg: 35%
[3]
  IC50: 2.5 µM
[4]
  IC50: 40 µM
Mus musculus [8]
  inhibition in vivo at 30 mg/kg: 48%
Mus musculus [9]
  inhibition in vivo at 30 mg/kg: 48%
Mus musculus [10]
  inhibition in vivo at 10 mg/kg: 35%
Mus musculus [11]
  inhibition in vivo at 100 mg/kg: 67%
Mus musculus [12]
  inhibition in vivo at 100 mg/kg: 62%

## O=C(CN1CN(c2ccccc2)C2(CCN(C(=O)c3ccc(C4CCCCC4)cc3)CC2)C1=O)N1CCN(C(=O)c2ccccc2)CC1
Mus musculus [1]
  inhibition in vivo at 100 mg/kg: 52%
Mus musculus [2]
  inhibition in vivo at 100 mg/kg: 46%
[3]
  IC50: 4.8 µM
[4]
  IC50: 19 µM

## CC(C)(C)OC(=O)N1CCN(C(=O)CN2CN(c3ccccc3)C3(CCN(C(=O)c4ccc(C(C)(C)C)cc4)CC3)C2=O)CC1
[3]
  IC50: 1 µM
[4]
  IC50: 49 µM

## CS(=O)(=O)NCCCNC(=O)CN1CN(c2ccccc2)C2(CCN(C(=O)c3ccc(C4CCCCC4)cc3)CC2)C1=O
Mus musculus [1]
  inhibition in vivo at 100 mg/kg: < 5%
Mus musculus [2]
  inhibition in vivo at 100 mg/kg: < 5%
[3]
  IC50: 2.5 µM
Mus musculus [6]
  inhibition in vivo at 10 mg/kg: 42%

## COC(=O)CCNC(=O)CN1CN(c2ccccc2)C2(CCN(C(=O)c3ccc(C(C)(C)C)cc3)CC2)C1=O
Mus musculus [6]
  inhibition in vivo at 10 mg/kg: 44%

## COC(=O)CCCNC(=O)CN1CN(c2ccccc2)C2(CCN(C(=O)c3ccc(C(C)(C)C)cc3)CC2)C1=O
Mus musculus [6]
  inhibition in vivo at 10 mg/kg: 35%

## O=C(CN1CN(c2ccccc2)C2(CCN(C(=O)c3ccc(C4CCCCC4)cc3)CC2)C1=O)NCCCO
Mus musculus [1]
  inhibition in vivo at 100 mg/kg: 43%
Mus musculus [2]
  inhibition in vivo at 100 mg/kg: 70%
[3]
  IC50: 14 µM
Mus musculus [6]
  inhibition in vivo at 10 mg/kg: 42%

## O=C1[C@H](CC[C@H](O)c2ccc(F)cc2)[C@@H](c2ccc(O)cc2)N1c1ccc(F)cc1 [EZETIMIBE]
Mus musculus [13]
  inhibition in vivo at 1 mg/kg: 7%
Mus musculus [14]
  inhibition in vivo at 1 mg/kg: 90%

## CC(C)(C)c1ccc(C(=O)N2CCC3(CC2)C(=O)N(CC(=O)N2CCCC(O)C2)CN3c2ccccc2)cc1 (stereo not drawn)
[3]
  IC50: 12.2 µM

## CC(C)(C)c1ccc(C(=O)N2CCC3(CC2)C(=O)N(CC(=O)NCCCCNS(C)(=O)=O)CN3c2ccccc2)cc1
[3]
  IC50: 10.3 µM

## CC(C)(C)c1ccc(C(=O)N2CCC3(CC2)C(=O)N(CC(=O)NCCO)CN3c2ccccc2)cc1
[3]
  IC50: 19.2 µM

## CC(C)(C)c1ccc(C(=O)N2CCC3(CC2)C(=O)N(CC(=O)NCCCNS(C)(=O)=O)CN3c2ccccc2)cc1
[3]
  IC50: 10.4 µM

## CCOC(=O)C1CCN(C(=O)CN2CN(c3ccccc3)C3(CCN(C(=O)c4ccc(C5CCCCC5)cc4)CC3)C2=O)CC1
[3]
  IC50: 0.9 µM

## O=C(CN1CN(c2ccccc2)C2(CCN(C(=O)c3ccc(C4CCCCC4)cc3)CC2)C1=O)N1CCNCC1
[3]
  IC50: 6.5 µM

## CC(C)(C)c1ccc(C(=O)N2CCC3(CC2)C(=O)N(CC(=O)N2CCC(CCO)CC2)CN3c2ccccc2)cc1
[3]
  IC50: 2.6 µM

## NCCNC(=O)CN1CN(c2ccccc2)C2(CCN(C(=O)c3ccc(C4CCCCC4)cc3)CC2)C1=O
[3]
  IC50: 26.5 µM
